Results taken from the RNAGym collection of RNA variant scans (doi:10.1126/science.aae0568).
This sample holds only a part of the variants without activity.

B1: tRNA (parent)
chain: GUUCCGUUGGCGUAAUGGUAACGCGUCUCCCUCCUAAGGAGAAGACUGCGGGUUCGAGUCCCGUACGGAACG

Variants of: B1
Assay: yeast fitness relative to wild type (ratio to wild type); higher = fitter; tRNA-Arg(CCU), competitive growth, 37 C, YPD
In short: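 Variants of the tRNA-Arg(CCU) gene, chemically synthesised with a 3% per-site mutation rate at 69 sites, were placed at the native genomic locus in Saccharomyces cerevisiae. The pooled strains were competed in YPD at 37°C for 24 hours in six parallel replicates. Gene amplicons from the start population and from each end population were read by 100-nucleotide paired-end sequencing. Darwinian fitness relative to wild type came from changes in genotype frequencies; genotypes needed ≥ 100 starting reads, and estimates < 0.5 were set to 0.5.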

Variant | yeast fitness
G25C U28C A69G A70C | ≤ 0.5
U26A A40U C61U | 0.656
U26C C33U G52C | 0.609
U26A U54A C55U | ≤ 0.5
U26A C29U C31U G48A | 0.596
U26C C29A G67C | ≤ 0.5
U26G A45C | 0.795
C27A A37G U53A | ≤ 0.5
U26C C30U U59A A69U | ≤ 0.5
C27A A37U C61U | ≤ 0.5
U26A A43C | 0.966
U26G C31U G68C | 0.636
U26C U32A C34U G38C G51A C60U C62U | ≤ 0.5
U26A C61A A65U | 0.686
U26A C46A C62G | 0.797
C27A C31A | 0.758
U26A A42C A45G C49U | ≤ 0.5
G25C G41C G48C | ≤ 0.5
U26A G50A | 0.875
U26C U28C C29G C34A | ≤ 0.5
U26C U35G | 0.615

Variant | yeast fitness
C27A A57C C62U | 0.531
C27A A36G C49U A70U | ≤ 0.5
U26C A42C U54A | ≤ 0.5
C27A C31U A43U | 0.961
U26C C30G C61U | ≤ 0.5
U26A G39A G41C U54C | ≤ 0.5
U26C A45U G68C | ≤ 0.5
U26A U28A C30G | 0.584
U26C C27U A57G | 0.725
U26G C30U U32G G52C | ≤ 0.5
U26C A40C C46U A65G G68C | ≤ 0.5
U26A C34U A43U C66G | 0.628
U26C C30G C34A C49G G50A U64A | ≤ 0.5
U26A A36U | 0.606
U26A A36U C49A | ≤ 0.5
U26C U35G G50A C62U | ≤ 0.5
G25U U64A | 0.687
C27A A70C | 0.787
C27A A70U | 0.962
U26C C46A U47G G50A C61A G67A | ≤ 0.5
U26C G63A | 0.916

Variant | yeast fitness
U26C A42U G56A | 0.651
U26C C30U G44C G51A C61U | ≤ 0.5
U26A A45G C66G G67U | ≤ 0.5
U26A U35C G68A | 0.631
U26A A65C | 0.946
G25C U28C | 0.79
G25C U28C C62U A70C | ≤ 0.5
G25U A36U G56C | ≤ 0.5
U26A C27U A65G A69G | 0.669
U26C C66A | 0.631
C27A C30A | 0.766
U26A C66U | 0.824
U26A C66A | 0.572
C27A C31U A43G C61U A65C | 0.501
C27A A37C G44A U53G | ≤ 0.5
U26A A57C G67A A69U | 0.58
G25C U26G C46G G51A A70U | ≤ 0.5
C27A A37C G68A | ≤ 0.5
U26A C27U | 0.919
U26C C46G | 0.894
U26C C46A | 0.882

Variant | yeast fitness
U26C C46U | 0.928
U26A A42G U47C G63A | 0.519
C27A C29A C49A | ≤ 0.5
U26A C29G A43G A45U | ≤ 0.5
U26C U32C A70G | 0.659
U26A G48A C62A | 0.605
U26C G51A | 0.774
U26G C46G | 0.807
U26C C27U C62A | 0.658
G25U A65U | 1.02
U26G A37C | 0.652
U26G U59C | 0.936
U26C G67U | 0.696
U26A A57C A70U | ≤ 0.5
U26G U28A A45C | ≤ 0.5
G25C G51A | 1.01
U26A C62A | 0.803
C27A C34U A42C U53G C66U | 0.536
U26A A57G C60U | ≤ 0.5
U26G A70U | 0.896
U26A C31G | 0.942
